According to ChEMBL document CHEMBL1123910, “Indolizidine and quinolizidine derivatives of the dopamine autoreceptor agonist 3-(3-hydroxyphenyl)-N-n-propylpiperidine (3-PPP)” (1987):

Key:
Assay type in all cases: functional
Rattus norvegicus [1] = assay: Antagonism of apomorphine induced stereotype was recorded at 30 minutes after apomorphine subcutaneous administration; conditions: sc, 0.5 h
Procedure, shortened: (§1)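 Rats housed in wire mesh cages from the day before. Test drug or saline given sc 30 min before apomorphine (8.2 µmol = 2.5 mg/kg, sc). Oral stereotypy (licking, biting) scored every 15 min for 90 min. ED50 taken from the 30-min post-apomorphine observation, when control activity peaked.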

Rattus norvegicus [2] = assay: Inhibition of spontaneous locomotor activity was performed in photocell cages at 30-45 minutes after subcutaneous administration
Procedure, shortened: (§2)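 Rats in photocell cages. Motility counted 30-45 min after sc test drug or saline. Injection volume 5 mL/kg.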

Rattus norvegicus [3] = assay: Contralateral circling behavior in 6-OH-DA-lesioned rats was recorded after subcutaneous administration
Rattus norvegicus [4] = assay: Reversal of reserpine plus alpha-Methyl-p-tyrosine-induced hypoactivity in rats was recorded at 1 hr after subcutaneous administration; conditions: sc
Procedure, shortened: (§3)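 Rats pretreated with reserpine (8.2 µmol/kg = 5 mg/kg sc) 16-20 h before, and α-methyl-p-tyrosine methyl ester (813 µmol/kg = 200 mg/kg ip) 2 h before, test drug or saline. Motility measured under artificial light for 1 h from injection. Counts scored 0 (0-49), 1 (50-149) or 2 (>150). ED50 by log-probit as dose giving half-maximal score.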

Rattus norvegicus [5] = assay: Antagonism of apomorphine induced stereotype in rats was recorded at 30 minutes after subcutaneous administration of apomorphine; conditions: sc, 0.5 h; procedure, shortened: as §1
Rattus norvegicus [6] = assay: Reversal of reserpine plus alpha-Methyl-p-tyrosine-induced hypoactivity in rats was recorded at 1 h after administration; procedure, shortened: as §3
Rattus norvegicus [7] = assay: Inhibition of spontaneous locomotor activity was performed in photocell cages. Motility was measured at […] after subcutaneous administration; conditions: sc; procedure, shortened: as §2
Rattus norvegicus [8] = species on record: Rattus norvegicus; assay: Inhibition of spontaneous locomotor activity was performed in photocell cages. Motility was measured at 5 minutes
Procedure, shortened: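 Rats in photocell cages. Motility counted 5 min after sc injection of test drug. Injection volume 5 mL/kg.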

Rattus norvegicus [9] = assay: Antagonism of apomorphine induced stereotype in rats was recorded after subcutaneous administration of apomorphine; conditions: sc; procedure, shortened: as §1
Rattus norvegicus [10] = assay: Ispilateral circling behavior in 6-OH-DA-lesioned rats was recorded after subcutaneous administration; conditions: sc
Rattus norvegicus [11] = species on record: Rattus norvegicus; assay: Reversal of reserpine plus alpha-Methyl-p-tyrosine-induced hypoactivity in rats was recorded.; procedure, shortened: as §3
Rattus norvegicus [12] = assay: Antagonism of apomorphine induced stereotype in rats was recorded at 30 minutes after subcutaneous administration apomorphine; conditions: sc, 0.5 h; procedure, shortened: as §1
Rattus norvegicus [13] = assay: Reversal of reserpine plus alpha-Methyl-p-tyrosine-induced hypoactivity in rats was recorded after subcutaneous administration; conditions: sc; procedure, shortened: as §3
Rattus norvegicus [14] = assay: Inhibition of spontaneous locomotor activity was performed in photocell cages. Motility was measured at […] after subcutaneous administration; value ranges from 4.2-11; conditions: sc; procedure, shortened: as §2
[15] = Rattus norvegicus, sc, read-out: ED50

Oc1cccc(C2=CCCN3CCCCC23)c1 (stereo not drawn)
ED50 (Rattus norvegicus [1]): 34 µmol/kg
ED50 (Rattus norvegicus [2]; [15]): 8.5 µmol/kg
ED50 (Rattus norvegicus [3]; [15]): > 87 µmol/kg
ED50 (Rattus norvegicus [4]): > 87 µmol/kg

Oc1cccc(C2CCC3CCCN3C2)c1 (single isomer, unassigned)
ED50 (Rattus norvegicus [2]; sc): > 67 µmol/kg

Oc1cccc(C2CCCN3CCCCC23)c1 (single isomer, unassigned; 20a)
ED50 (Rattus norvegicus [2]): >64 µM/kg
ED50 (Rattus norvegicus [3]): >64 µM/kg

Oc1cccc(C2CCC3CCCCN3C2)c1 (stereo not drawn) [listing 1 of 2 here]
ED50 (Rattus norvegicus [2]; sc): > 62 µmol/kg
ED50 (Rattus norvegicus [3]; [15]): > 64 µmol/kg

Oc1cccc(C2CCC3CCCN3C2)c1 (stereo not drawn)
ED50 (Rattus norvegicus [2]; [15]): > 67 µmol/kg
ED50 (Rattus norvegicus [3]; [15]): > 67 µmol/kg

CCCN1CCC[C@H](c2cccc(O)c2)C1
ED50 (Rattus norvegicus [5]): 63 µmol/kg
ED50 (Rattus norvegicus [6]): 40 µmol/kg
ED50 (Rattus norvegicus [3]; [15]): 1.9 µmol/kg

CCCN1CCCC(c2cccc(O)c2)C1 (stereo not drawn)
ED50 (Rattus norvegicus [5]): > 67 µmol/kg
ED50 (Rattus norvegicus [2]; [15]): 3.4 µmol/kg
ED50 (Rattus norvegicus [3]; [15]): 1.7 µmol/kg

CN1CCc2cccc3c2[C@H]1Cc1ccc(O)c(O)c1-3 [APOMORPHINE]
ED50 (Rattus norvegicus [7]): 0.64 µmol/kg
ED50 (Rattus norvegicus [3]; [15]): 0.058 µmol/kg
ED50 (Rattus norvegicus [8]): 0.092 µmol/kg
ED50 (Rattus norvegicus [4]): 0.27 µmol/kg

Oc1cccc(C2CCCN3CCCCC23)c1 (single isomer, unassigned; 20e)
ED50 (Rattus norvegicus [2]; [15]): 63 µmol/kg
ED50 (Rattus norvegicus [3]; [15]): > 87 µmol/kg

Oc1cccc(C2CCCN3CCCC23)c1 (stereo in doubt; 19e)
ED50 (Rattus norvegicus [2]; sc): 7.5 µmol/kg
ED50 (Rattus norvegicus [3]): 13 µM/kg
ED50 (Rattus norvegicus [9]): > 134 µmol/kg

Oc1cccc(C2CCC3CCCCN3C2)c1 (stereo not drawn) [listing 2 of 2 here]
ED50 (Rattus norvegicus [2]; [15]): > 64 µmol/kg
ED50 (Rattus norvegicus [10]): 9.3 µmol/kg
ED50 (Rattus norvegicus [11]): > 62 µmol/kg

Oc1cccc(C2CCCN3CCCC23)c1 (single isomer, unassigned; (+))
ED50 (Rattus norvegicus [12]): > 157 µmol/kg
ED50 (Rattus norvegicus [2]): 3.9 µM/kg
ED50 (Rattus norvegicus [3]): 7.1 µM/kg
ED50 (Rattus norvegicus [13]): 150 µmol/kg

Oc1cccc(C2CCCN3CCCC23)c1 (stereo in doubt; 19a)
ED50 (Rattus norvegicus [2]): >67 µM/kg
ED50 (Rattus norvegicus [3]): >67 µM/kg

CCCN1CCC[C@@H](c2cccc(O)c2)C1 [PRECLAMOL]
ED50 (Rattus norvegicus [12]): 33 µmol/kg
ED50 (Rattus norvegicus [6]): > 67 µmol/kg
ED50 (Rattus norvegicus [3]; [15]): 0.77 µmol/kg
ED50 (Rattus norvegicus [8]): 1.9 µmol/kg
ED50 (Rattus norvegicus [14]): 11 µmol/kg

Oc1cccc(C2CCCN3CCCC23)c1 (single isomer, unassigned; (-))
ED50 (Rattus norvegicus [5]): 100 µmol/kg
ED50 (Rattus norvegicus [2]): 40 µM/kg
ED50 (Rattus norvegicus [3]): >79 µM/kg
